ChEMBL document CHEMBL1155278, “3,4-Diaryl-isoxazoles and -imidazoles as potent dual inhibitors of p38alpha mitogen activated protein kinase and casein kinase 1delta” (J Med Chem, 2009)

How the values were obtained:
[1] = target: Tyrosine-protein kinase Yes (Homo sapiens) (UniProt P07947); assay: Inhibition of YES1 assessed as residual activity at 0.1 uM by Cherenkov counting relative to control in presence of 20 uM ATP
In short: (§1)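 Single-concentration screen at 0.1 μM in a 76-kinase panel. ATP for each kinase was set near its Km for ATP. Residual activity is given as a percentage of control assays without compound, mean of n = 3 ± SD.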

[2] = target: Casein kinase I isoform delta (Homo sapiens, UniProt P48730); assay: Inhibition of recombinant CK1delta kinase domain by Cherenkov counting
[3] = target: Mitogen-activated protein kinase 13 (Homo sapiens) (UniProt O15264); assay: Inhibition of p38delta assessed as residual activity at 0.1 uM by Cherenkov counting relative to control; in short: as §1
[4] = target: Ribosomal protein S6 kinase beta-1 (Homo sapiens) (UniProt P23443); assay: Inhibition of S6K1 assessed as residual activity at 0.1 uM by Cherenkov counting relative to control in presence of 20 uM ATP; in short: as §1
[5] = target: T1, MAP kinase-activated protein kinase 5 (Homo sapiens) (UniProt Q8IW41); assay: Inhibition of PRAK assessed as residual activity at 0.1 uM by Cherenkov counting relative to control in presence of 20 uM ATP; in short: as §1
T1 sequence (whole entry): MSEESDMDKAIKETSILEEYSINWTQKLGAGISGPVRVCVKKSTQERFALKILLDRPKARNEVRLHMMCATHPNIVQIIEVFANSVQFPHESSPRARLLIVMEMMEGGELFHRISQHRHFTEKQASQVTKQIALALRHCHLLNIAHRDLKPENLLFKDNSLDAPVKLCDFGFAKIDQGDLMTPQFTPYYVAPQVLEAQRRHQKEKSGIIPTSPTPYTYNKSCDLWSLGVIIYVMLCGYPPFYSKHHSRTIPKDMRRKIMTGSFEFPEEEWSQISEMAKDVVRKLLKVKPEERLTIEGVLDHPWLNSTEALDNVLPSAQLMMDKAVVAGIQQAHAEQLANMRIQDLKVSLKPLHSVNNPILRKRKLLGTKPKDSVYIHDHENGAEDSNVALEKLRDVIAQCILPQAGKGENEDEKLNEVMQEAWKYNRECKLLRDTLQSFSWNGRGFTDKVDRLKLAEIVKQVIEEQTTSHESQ

[6] = target: Aurora kinase B (Homo sapiens) (UniProt Q96GD4); assay: Inhibition of Aurora B assessed as residual activity at 0.1 uM by Cherenkov counting relative to control in presence of 20 uM ATP
In short: (§2)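 Single-concentration screen at 0.1 µM across a panel of 76 protein kinases. Each kinase was run at an ATP concentration approximating its ATP Km. Results are % mean residual activity versus control assays without compound (n = 3 ± SD).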

[7] = target: SRSF protein kinase 1 (Homo sapiens) (UniProt Q96SB4); assay: Inhibition of SRPK1 assessed as residual activity at 0.1 uM by Cherenkov counting relative to control in presence of 50 uM ATP; in short: as §1
[8] = target: Homeodomain-interacting protein kinase 2 (Homo sapiens) (UniProt Q9H2X6); assay: Inhibition of HIPK2 assessed as residual activity at 0.1 uM by Cherenkov counting relative to control in presence of 5 uM ATP; in short: as §2
[9] = target: Tyrosine-protein kinase Lck (Homo sapiens) (UniProt P06239); assay: Inhibition of Lck assessed as residual activity at 0.1 uM by Cherenkov counting relative to control in presence of 50 uM ATP
In short: (§3)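 Single-concentration selectivity screen at 0.1 μM against a panel of 76 protein kinases. Each kinase was run at an ATP level approximating its Km for ATP. Output is mean residual activity as % of the control assay without compound, n = 3 ± SD.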

[10] = target: Insulin receptor-related protein (Homo sapiens) (UniProt P14616); assay: Inhibition of IRR assessed as residual activity at 0.1 uM by Cherenkov counting relative to control in presence of 5 uM ATP; in short: as §3
[11] = target: Rho-associated protein kinase 2 (Homo sapiens) (UniProt O75116); assay: Inhibition of ROCK2 assessed as residual activity at 10 uM by Cherenkov counting relative to control in presence of 20 uM ATP
In short: (§4)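 Single-concentration profiling at 10 μM in a 78-kinase panel. Kinase activity is expressed as a percentage of control assays run without compound.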

[12] = target: Calcium/calmodulin-dependent protein kinase type 1 (Homo sapiens) (UniProt Q14012); assay: Inhibition of CAMK1 assessed as residual activity at 10 uM by Cherenkov counting relative to control in presence of 50 uM ATP
In short: (§5)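 Single-point profiling at 10 µM in a panel of 78 protein kinases. Kinase activity is expressed as a percentage relative to control assays without compound.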

[13] = target: Serine/threonine-protein kinase PLK1 (Homo sapiens) (UniProt P53350); assay: Inhibition of okadaic acid-induced PLK1 assessed as residual activity at 10 uM by Cherenkov counting relative to control in presence of 5 uM ATP; in short: as §4
[14] = target: Homeodomain-interacting protein kinase 3 (Homo sapiens) (UniProt Q9H422); assay: Inhibition of HIPK3 assessed as residual activity at 10 uM by Cherenkov counting relative to control; in short: as §5
[15] = target: T2, Serine/threonine-protein kinase TBK1 (Homo sapiens) (UniProt Q9UHD2); assay: Inhibition of TBK1 assessed as residual activity at 10 uM by Cherenkov counting relative to control in presence of 50 uM ATP; in short: as §4
T2 sequence (whole entry): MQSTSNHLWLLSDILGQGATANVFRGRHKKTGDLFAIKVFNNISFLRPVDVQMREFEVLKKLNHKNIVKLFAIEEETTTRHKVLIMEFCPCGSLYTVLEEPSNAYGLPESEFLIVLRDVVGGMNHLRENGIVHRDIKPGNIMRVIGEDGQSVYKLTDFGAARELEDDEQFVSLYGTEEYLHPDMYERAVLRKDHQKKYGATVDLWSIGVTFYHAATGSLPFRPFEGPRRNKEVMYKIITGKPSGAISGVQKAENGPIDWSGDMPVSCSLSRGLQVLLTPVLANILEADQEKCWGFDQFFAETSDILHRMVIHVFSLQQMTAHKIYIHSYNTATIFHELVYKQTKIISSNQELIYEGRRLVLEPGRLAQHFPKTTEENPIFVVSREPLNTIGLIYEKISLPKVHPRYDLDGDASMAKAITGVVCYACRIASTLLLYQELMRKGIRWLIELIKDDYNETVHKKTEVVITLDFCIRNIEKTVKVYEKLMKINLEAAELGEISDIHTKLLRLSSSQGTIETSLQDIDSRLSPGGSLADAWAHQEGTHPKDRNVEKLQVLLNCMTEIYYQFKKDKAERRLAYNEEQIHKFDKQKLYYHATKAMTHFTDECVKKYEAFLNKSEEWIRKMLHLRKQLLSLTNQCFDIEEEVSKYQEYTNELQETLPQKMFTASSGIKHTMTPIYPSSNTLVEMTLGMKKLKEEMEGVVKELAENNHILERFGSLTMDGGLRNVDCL

[16] = target: 3-phosphoinositide-dependent protein kinase 1 (Homo sapiens) (UniProt O15530); assay: Inhibition of PDK1 assessed as residual activity at 10 uM by Cherenkov counting relative to control in presence of 20 uM ATP

Chain of Calcium/calmodulin-dependent protein kinase type 1 (Homo sapiens) (Q14012 whole entry, looked up): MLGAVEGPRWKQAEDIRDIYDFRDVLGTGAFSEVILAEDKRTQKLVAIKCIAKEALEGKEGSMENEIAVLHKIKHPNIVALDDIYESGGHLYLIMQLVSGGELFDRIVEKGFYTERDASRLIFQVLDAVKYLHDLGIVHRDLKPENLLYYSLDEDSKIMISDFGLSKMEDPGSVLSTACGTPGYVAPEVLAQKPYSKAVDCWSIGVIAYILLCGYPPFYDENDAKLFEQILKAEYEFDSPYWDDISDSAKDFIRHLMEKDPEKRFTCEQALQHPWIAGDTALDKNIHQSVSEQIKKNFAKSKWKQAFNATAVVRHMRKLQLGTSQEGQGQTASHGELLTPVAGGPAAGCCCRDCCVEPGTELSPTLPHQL
Chain of Mitogen-activated protein kinase 13 (Homo sapiens) (O15264 whole entry): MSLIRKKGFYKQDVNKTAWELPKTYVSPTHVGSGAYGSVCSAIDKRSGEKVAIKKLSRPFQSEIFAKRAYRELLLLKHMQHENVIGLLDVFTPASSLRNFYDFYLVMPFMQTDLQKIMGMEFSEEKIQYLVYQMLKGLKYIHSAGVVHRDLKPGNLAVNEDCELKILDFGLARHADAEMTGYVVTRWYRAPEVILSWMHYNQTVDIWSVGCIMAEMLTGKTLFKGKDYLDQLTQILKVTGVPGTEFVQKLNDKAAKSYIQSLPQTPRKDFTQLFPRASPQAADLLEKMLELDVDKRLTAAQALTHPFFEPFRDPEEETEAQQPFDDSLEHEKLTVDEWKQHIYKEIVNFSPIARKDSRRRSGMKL
Chain of SRSF protein kinase 1 (Homo sapiens) (Q96SB4 whole entry): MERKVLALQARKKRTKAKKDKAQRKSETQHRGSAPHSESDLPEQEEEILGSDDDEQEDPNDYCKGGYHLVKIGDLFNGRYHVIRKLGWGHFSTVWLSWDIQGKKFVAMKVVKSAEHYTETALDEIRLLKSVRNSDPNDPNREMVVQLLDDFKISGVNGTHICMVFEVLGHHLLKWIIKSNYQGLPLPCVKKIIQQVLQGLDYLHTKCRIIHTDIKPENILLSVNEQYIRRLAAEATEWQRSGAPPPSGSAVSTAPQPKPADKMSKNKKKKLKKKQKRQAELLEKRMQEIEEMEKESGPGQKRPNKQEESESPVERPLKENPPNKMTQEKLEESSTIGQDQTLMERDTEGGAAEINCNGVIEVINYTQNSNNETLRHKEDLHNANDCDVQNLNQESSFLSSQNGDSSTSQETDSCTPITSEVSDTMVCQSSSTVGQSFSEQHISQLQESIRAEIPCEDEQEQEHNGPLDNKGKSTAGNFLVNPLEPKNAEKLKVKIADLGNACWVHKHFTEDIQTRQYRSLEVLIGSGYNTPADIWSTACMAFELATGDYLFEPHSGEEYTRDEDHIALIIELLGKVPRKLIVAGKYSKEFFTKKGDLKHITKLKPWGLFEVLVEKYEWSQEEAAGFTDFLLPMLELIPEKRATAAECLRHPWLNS
Chain of Homeodomain-interacting protein kinase 3 (Homo sapiens) (Q9H422 whole entry, looked up): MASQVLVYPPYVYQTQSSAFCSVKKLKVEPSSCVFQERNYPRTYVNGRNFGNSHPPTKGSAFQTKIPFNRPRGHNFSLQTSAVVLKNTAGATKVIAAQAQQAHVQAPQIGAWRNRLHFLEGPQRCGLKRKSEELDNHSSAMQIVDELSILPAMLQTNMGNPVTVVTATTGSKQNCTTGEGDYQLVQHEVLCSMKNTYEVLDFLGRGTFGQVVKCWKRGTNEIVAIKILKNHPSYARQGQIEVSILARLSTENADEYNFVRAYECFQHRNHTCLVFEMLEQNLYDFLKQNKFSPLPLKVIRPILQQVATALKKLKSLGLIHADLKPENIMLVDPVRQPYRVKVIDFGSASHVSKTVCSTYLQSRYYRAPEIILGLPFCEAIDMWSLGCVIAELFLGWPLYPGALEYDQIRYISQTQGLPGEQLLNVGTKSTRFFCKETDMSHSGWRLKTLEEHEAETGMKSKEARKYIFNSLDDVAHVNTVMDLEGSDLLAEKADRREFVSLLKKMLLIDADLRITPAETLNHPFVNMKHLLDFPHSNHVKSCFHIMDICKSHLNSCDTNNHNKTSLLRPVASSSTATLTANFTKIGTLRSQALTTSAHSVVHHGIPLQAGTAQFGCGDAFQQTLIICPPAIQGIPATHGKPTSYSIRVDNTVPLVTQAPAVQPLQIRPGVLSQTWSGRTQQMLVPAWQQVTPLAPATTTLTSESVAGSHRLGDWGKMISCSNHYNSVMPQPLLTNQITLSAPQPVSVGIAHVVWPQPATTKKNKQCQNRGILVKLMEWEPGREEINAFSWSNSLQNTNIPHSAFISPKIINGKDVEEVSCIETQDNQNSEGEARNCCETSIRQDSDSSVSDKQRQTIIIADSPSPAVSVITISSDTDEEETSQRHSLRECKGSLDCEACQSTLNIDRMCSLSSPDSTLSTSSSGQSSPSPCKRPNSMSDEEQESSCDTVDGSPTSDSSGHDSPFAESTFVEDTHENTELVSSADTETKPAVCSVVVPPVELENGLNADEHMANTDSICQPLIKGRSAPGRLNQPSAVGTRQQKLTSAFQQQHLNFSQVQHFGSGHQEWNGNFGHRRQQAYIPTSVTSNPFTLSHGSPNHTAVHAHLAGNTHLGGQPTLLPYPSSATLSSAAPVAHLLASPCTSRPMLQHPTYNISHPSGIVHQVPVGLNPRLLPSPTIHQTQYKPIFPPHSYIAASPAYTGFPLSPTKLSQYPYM
Chain of Casein kinase I isoform delta (P48730 whole entry, the tested form may be a part, canonical isoform): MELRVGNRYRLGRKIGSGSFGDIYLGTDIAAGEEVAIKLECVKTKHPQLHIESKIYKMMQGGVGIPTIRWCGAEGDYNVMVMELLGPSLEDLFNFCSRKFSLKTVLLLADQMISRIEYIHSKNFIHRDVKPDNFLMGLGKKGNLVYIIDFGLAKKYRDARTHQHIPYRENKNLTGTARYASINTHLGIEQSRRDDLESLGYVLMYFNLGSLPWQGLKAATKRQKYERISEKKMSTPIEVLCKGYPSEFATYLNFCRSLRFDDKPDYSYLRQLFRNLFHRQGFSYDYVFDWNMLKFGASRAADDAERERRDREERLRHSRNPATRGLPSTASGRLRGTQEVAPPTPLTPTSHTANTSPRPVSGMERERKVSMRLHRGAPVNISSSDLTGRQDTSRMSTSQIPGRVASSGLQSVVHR
Chain of Rho-associated protein kinase 2 (Homo sapiens) (O75116 whole entry, looked up): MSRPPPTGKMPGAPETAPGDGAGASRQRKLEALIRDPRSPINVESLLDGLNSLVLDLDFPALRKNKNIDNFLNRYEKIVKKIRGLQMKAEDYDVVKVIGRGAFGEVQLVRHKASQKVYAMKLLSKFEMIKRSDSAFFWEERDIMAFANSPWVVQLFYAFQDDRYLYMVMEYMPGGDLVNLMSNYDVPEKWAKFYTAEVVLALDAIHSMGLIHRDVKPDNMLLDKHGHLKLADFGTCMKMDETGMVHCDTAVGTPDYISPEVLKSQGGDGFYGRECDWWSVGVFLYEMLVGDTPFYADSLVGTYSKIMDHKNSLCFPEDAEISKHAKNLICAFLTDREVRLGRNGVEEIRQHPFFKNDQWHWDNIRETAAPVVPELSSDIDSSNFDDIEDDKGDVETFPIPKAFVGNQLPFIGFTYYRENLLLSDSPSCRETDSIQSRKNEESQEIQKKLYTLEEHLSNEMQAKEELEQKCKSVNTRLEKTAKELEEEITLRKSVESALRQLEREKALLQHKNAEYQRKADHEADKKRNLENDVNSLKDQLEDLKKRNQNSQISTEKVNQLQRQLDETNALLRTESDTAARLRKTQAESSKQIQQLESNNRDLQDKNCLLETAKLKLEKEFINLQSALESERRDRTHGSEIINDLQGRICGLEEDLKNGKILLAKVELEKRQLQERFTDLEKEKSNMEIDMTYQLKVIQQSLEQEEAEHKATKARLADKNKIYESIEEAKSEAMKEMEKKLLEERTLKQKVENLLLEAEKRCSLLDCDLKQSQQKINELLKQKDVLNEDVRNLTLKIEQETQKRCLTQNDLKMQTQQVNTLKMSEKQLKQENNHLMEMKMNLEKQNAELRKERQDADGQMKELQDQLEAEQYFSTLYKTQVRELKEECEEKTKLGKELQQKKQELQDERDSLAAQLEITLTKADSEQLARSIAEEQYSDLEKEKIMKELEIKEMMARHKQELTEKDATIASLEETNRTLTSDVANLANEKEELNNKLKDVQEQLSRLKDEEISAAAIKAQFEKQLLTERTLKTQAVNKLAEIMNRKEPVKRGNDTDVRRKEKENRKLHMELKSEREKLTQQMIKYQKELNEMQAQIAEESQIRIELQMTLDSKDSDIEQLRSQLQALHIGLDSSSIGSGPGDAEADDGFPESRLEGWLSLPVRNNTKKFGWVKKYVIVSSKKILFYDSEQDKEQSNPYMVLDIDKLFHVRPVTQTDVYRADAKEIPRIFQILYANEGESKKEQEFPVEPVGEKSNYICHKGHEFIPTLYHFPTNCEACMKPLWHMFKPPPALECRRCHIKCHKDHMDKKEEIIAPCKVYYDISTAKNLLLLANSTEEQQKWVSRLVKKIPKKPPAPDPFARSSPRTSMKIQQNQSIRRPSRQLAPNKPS
Chain of Serine/threonine-protein kinase PLK1 (Homo sapiens) (P53350 whole entry): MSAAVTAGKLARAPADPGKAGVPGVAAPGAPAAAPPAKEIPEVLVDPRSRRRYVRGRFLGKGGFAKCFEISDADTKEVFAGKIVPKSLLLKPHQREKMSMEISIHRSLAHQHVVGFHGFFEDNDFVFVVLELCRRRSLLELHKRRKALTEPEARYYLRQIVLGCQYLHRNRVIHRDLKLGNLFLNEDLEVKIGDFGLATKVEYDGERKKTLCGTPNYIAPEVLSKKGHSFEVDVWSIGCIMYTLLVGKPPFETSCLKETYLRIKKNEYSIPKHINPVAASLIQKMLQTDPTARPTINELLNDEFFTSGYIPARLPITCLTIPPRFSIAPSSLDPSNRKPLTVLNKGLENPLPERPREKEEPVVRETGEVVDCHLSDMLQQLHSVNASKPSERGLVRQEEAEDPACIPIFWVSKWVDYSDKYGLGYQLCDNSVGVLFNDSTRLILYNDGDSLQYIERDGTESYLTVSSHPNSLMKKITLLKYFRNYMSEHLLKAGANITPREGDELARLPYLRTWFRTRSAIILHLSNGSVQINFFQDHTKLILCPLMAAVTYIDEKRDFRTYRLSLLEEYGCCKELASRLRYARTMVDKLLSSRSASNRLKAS

SMILES: COc1ccc(/C=C/C(=O)Nc2cc(-c3[nH]c(SC)nc3-c3ccc(F)cc3)ccn2)c(OC)c1
- Activity [1]: 24%
- IC50 [2]: 4 nM
- Activity [3]: 90%
- Activity [4]: 67%
- Activity [5]: 83%
- Activity [6]: 93%
- Activity [7]: 91%
- Activity [8]: 94%
- Activity [9]: 50%
- Activity [10]: 61%

SMILES: COc1ccc(/C=C/C(=O)Nc2cc(-c3[nH]c([S+](C)[O-])nc3-c3ccc(F)cc3)ccn2)c(OC)c1 (configuration not stated)
- Activity [1]: 14%
- IC50 [2]: 5 nM
- Activity [3]: 100%
- Activity [4]: 74%
- Activity [5]: 101%
- Activity [6]: 93%
- Activity [7]: 97%
- Activity [8]: 104%
- Activity [9]: 74%
- Activity [10]: 83%

SMILES: CC(C)c1onc(-c2ccc(F)cc2)c1-c1ccncc1
- Activity [11]: 76%
- Activity [12]: 75%
- Activity [13]: 104%
- Activity [14]: 92%
- Activity [15]: 90%
- Activity [16]: 82%

SMILES: CC(C)c1noc(-c2ccc(F)cc2)c1-c1ccncc1
- Activity [11]: 77%
- Activity [12]: 76%
- Activity [13]: 105%
- Activity [14]: 100%
- Activity [15]: 80%
- Activity [16]: 85%
